From ChEMBL document CHEMBL4312029, “Structure-activity relationship studies and in vitro and in vivo anticancer activity of novel 3-aroyl-1,4-diarylpyrroles against solid tumors and hematological malignancies” (Eur J Med Chem, 2020)
The source made the active and inactive calls. The rule behind the calls is not given here.

Assays:
Tubulin (Homo sapiens) = Tubulin (Homo sapiens) (UniProt P68371+Q9H4B7+P0DPH7+P68366+Q13509+Q71U36+P04350+Q3ZCM7+P07437+P68363+Q9BQE3+Q6PEY2+Q13885+Q9BVA1+Q9BUF5); test: Inhibition of [3H]colchicine binding to tubulin (unknown origin) at 5 uM incubated for 10 mins by DEAE-cellulose filter method relative to control; assay type: protein-complex assay
HCT-116 = test: Cytotoxicity against human HCT116 cells assessed as reduction in cell viability incubated for 48 hrs by MTT assay; assay type: functional, cell-based
HT-29 = test: Cytotoxicity against human HT-29 cells assessed as reduction in cell viability incubated for 48 hrs by MTT assay; assay type: functional, cell-based
PBMC = test: Cytotoxicity against human PBMC assessed as cell viability by MTT assay; assay type: cell-based
T-24 = test: Cytotoxicity against human T24 cells assessed as reduction in cell viability incubated for 48 hrs by MTT assay; assay type: functional, cell-based; settings: T-24, 48 h
SW-620 = test: Cytotoxicity against human SW620 cells assessed as reduction in cell viability incubated for 48 hrs by MTT assay; assay type: functional, cell-based
KBM5 [1] = test: Induction of apoptotic cell death in human KBM5 cells expressing IM-resistant Bcr/Abl T315I mutant at 10 nM incubated for 48 hrs by Annexin V-staining based flow cytometry; assay type: functional
Procedure, shortened: (§1)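 KBM5-WT and KBM5-T315I cells exposed 48 h to 10 nM test compound alone or combined with 10 nM nilotinib (nilotinib alone as comparator). Apoptotic cells quantified by annexin V staining and flow cytometry; triplicate.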

KU812 cell line = test: Cytotoxicity against human KU812 cells expressing IM- sensitive wild type Bcr/Abl assessed as reduction in cell viability incubated for 48 hrs by MTT assay; assay type: functional, cell-based; settings: KU812, 48 h
SW480 = test: Cytotoxicity against human SW480 cells assessed as reduction in cell viability incubated for 48 hrs by MTT assay; assay type: functional, cell-based
U-87 MG = test: Cytotoxicity against human U87MG cells assessed as reduction in cell viability incubated for 48 hrs by MTS assay; assay type: functional, cell-based, U-87MG ATCC
Procedure, shortened: (§2)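 Increasing concentrations applied to glioblastoma and neuroblastoma lines to give dose-response viability curves; cytotoxic IC50 from triplicate experiments. Incubation 48 h, except U343MG at 72 h.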

[2] = Cytotoxicity against human LAMA84-s cells expressing IM-sensitive wild type Bcr/Abl assessed as reduction in cell viability incubated for 48 hrs by MTT assay; assay type: functional, cell-based
T98G = test: Cytotoxicity against human T98G cells assessed as reduction in cell viability incubated for 48 hrs by MTS assay; assay type: functional, cell-based; procedure, shortened: as §2
[3] = Cytotoxicity against IM resistant human LAMA84-r cells assessed as reduction in cell viability incubated for 48 hrs by MTT assay; assay type: functional, cell-based
KBM5 [4] = test: Potentiation of NLT-induced apoptotic cell death in human KBM5 cells expressing IM-sensitive wild type Bcr/Abl at 10 nM co-incubated with NLT for 48 hrs by Annexin V-staining based flow cytometry; assay type: functional
Procedure, shortened: (§3)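 KBM5-WT or KBM5-T315I CML cells treated 48 h with 10 nM nilotinib, with or without 10 nM test compound (each agent alone also run). Apoptosis measured by annexin V staining and flow cytometry, read as percentage of apoptotic cells. Triplicate experiments.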

Homo sapiens = organism: Homo sapiens; test: (§4) Cytotoxicity against human U343MG cells assessed as reduction in cell viability incubated for 72 hrs by MTS assay; assay type: functional, cell-based; procedure, shortened: as §2
[5] = as §4; assay type: functional, cell-based; settings: U-343MG; procedure, shortened: as §2
MCF7 = test: Cytotoxicity against human MCF7 cells assessed as reduction in cell growth incubated for 96 hrs by MTT assay; assay type: functional, cell-based; settings: MCF7, 96 h
Procedure, shortened: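 Growth inhibition of human breast carcinoma cells, reported as IC50; run in duplicate or triplicate.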

[6] = Cytotoxicity against human SK-N-BE(2)C cells assessed as reduction in cell viability incubated for 48 hrs by MTT assay; assay type: functional, cell-based; procedure, shortened: as §2
[7] = Cytotoxicity against human SK-N-BE cells assessed as reduction in cell viability incubated for 48 hrs by MTT assay; assay type: functional, cell-based; procedure, shortened: as §2
Tubulin = test: Inhibition of tubulin polymerization (unknown origin) incubated for 15 mins followed by GTP addition and measured for 20 mins by spectrophotometry; assay type: protein-complex assay, Homo sapiens
Procedure, shortened: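 Tubulin assembly assay with tubulin at 10 µM. IC50 for inhibition of polymerization; run in duplicate or triplicate.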

KBM5 [8] = test: Cytotoxicity against human KBM5 cells expressing IM-resistant Bcr/Abl T315I mutant assessed as reduction in cell viability incubated for 48 hrs by MTT assay; assay type: functional, cell-based; settings: KBM5, 48 h
KBM5 [9] = test: Cytotoxicity against human KBM5 cells expressing IM- sensitive wild type Bcr/Abl assessed as reduction in cell viability incubated for 48 hrs by MTT assay; assay type: functional, cell-based; settings: KBM5, 48 h
KBM5 [10] = test: Induction of apoptotic cell death in human KBM5 cells expressing IM-sensitive wild type Bcr/Abl at 10 nM incubated for 48 hrs by Annexin V-staining based flow cytometry; assay type: functional; procedure, shortened: as §1
KBM5 [11] = test: Potentiation of NLT-induced apoptotic cell death in human KBM5 cells expressing IM-resistant Bcr/Abl T315I mutant at 10 nM co-incubated with NLT for 48 hrs by Annexin V-staining based flow cytometry; assay type: functional; procedure, shortened: as §3

**Q.** For `COc1cc(C(=O)c2cn(-c3ccc(N)cc3)cc2-c2ccc(N)cc2)cc(OC)c1OC`, which inhibition (Tubulin (Homo sapiens)) is on record?
**A.** 87%

**Q.** What about the inhibition (HCT-116) of the same compound?
**A.** Dose-dependent effect

**Q.** And the IC50 (HCT-116; HCT-116, 48 h)?
**A.** 0.041 µM

**Q.** What about the inhibition (HT-29) of the same compound?
**A.** Dose-dependent effect

**Q.** And the IC50 (HT-29; HT-29, 48 h)?
**A.** 0.034 µM

**Q.** What about the Activity (PBMC) of the same compound?
**A.** Non-Toxic

**Q.** And the IC50 (T-24)?
**A.** 0.058 µM

**Q.** And the inhibition (SW-620)?
**A.** Dose-dependent effect

**Q.** What about the IC50 (SW-620; SW-620, 48 h) of the same compound?
**A.** 0.061 µM

**Q.** And the Activity (KBM5 [1])?
**A.** Active

**Q.** And the IC50 (KU812 cell line)?
**A.** 0.005 µM

**Q.** What about the inhibition (SW480) of the same compound?
**A.** Dose-dependent effect

**Q.** And the IC50 (SW480; SW480, 48 h)?
**A.** 0.153 µM

**Q.** And the Emax (U-87 MG)?
**A.** 31.8%

**Q.** What about the IC50 (U-87 MG) of the same compound?
**A.** 0.0476 to 0.048 µM

**Q.** What about the inhibition (U-87 MG; U-87MG ATCC) of the same compound?
**A.** Dose-dependent effect

**Q.** What about the IC50 [2] of the same compound?
**A.** 0.008 µM

**Q.** What about the Emax (T98G) of the same compound?
**A.** 36.2%

**Q.** What about the IC50 (T98G) of the same compound?
**A.** 0.024 to 0.0243 µM

**Q.** What about the inhibition (T98G) of the same compound?
**A.** Dose-dependent effect

**Q.** What about the IC50 [3] of the same compound?
**A.** 0.01 µM

**Q.** And the Activity (KBM5 [4])?
**A.** 50 - 90%

**Q.** And the inhibition (Homo sapiens)?
**A.** Dose-dependent effect

**Q.** What about the Emax [5] of the same compound?
**A.** 34%

**Q.** And the IC50 [5]?
**A.** 0.0215 to 0.022 µM

**Q.** And the IC50 (MCF7)?
**A.** 0.015 µM

**Q.** What about the IC50 [6] of the same compound?
**A.** 0.147 µM

**Q.** What about the IC50 [7] of the same compound?
**A.** 0.303 µM

**Q.** And the IC50 (Tubulin)?
**A.** 0.38 µM

**Q.** What about the IC50 (KBM5 [8]) of the same compound?
**A.** 0.012 µM

**Q.** What about the IC50 (KBM5 [9]) of the same compound?
**A.** 0.01 µM

**Q.** And the Activity (KBM5 [10])?
**A.** Active

**Q.** What about the Activity (KBM5 [11]) of the same compound?
**A.** 50 - 90%
